Published values gathered from unrelated publications.
Protocols differ between the studies behind these lines.
Target: Fibroblast growth factor receptor 4 (FGFR4, Homo sapiens, UniProt P22455)

Structure (SMILES)	read-out	mode	technique	concentration	quantity	result
COc1ccc2oc(-c3ccc4nc(N)oc4c3)c/c(=N\c3ccccc3NC(=O)CCN)c2c1	binding	–	–	1 µM	remaining binding	102%
C=CC(=O)N1CCC[C@@H](n2nc(-c3ccc(Oc4ccccc4)cc3)c3c(N)ncnc32)C1	enzyme activity	inhibitor	–	1 µM	inhibition	8%
C[C@H]1CC[C@H](n2c3cnccc3c3cnc(Nc4ccc5c(n4)CCN(C(=O)CO)C5)nc32)CC1	binding	–	–	1 µM	remaining binding	100%
C=CC(=O)N1CCC([C@@H]2CCNc3c(C(N)=O)c(-c4ccc(Oc5ccccc5)cc4)nn32)CC1	cell-free assay	–	–	1 µM	inhibition	10%
CC(C)S(=O)(=O)c1ccc2nccc(Nc3ccc4sc(C5CCCC5)nc4c3)c2c1	enzyme activity	inhibitor	–	1 µM	activity vs control	108%
CCCCC(=O)Nc1ccc(-c2ccc3ncn(CCC)c(=O)c3c2)cn1	binding	–	competition with immobilised ligand	0.5 µM	remaining binding	100%
COc1ccc2[nH]c3c4[nH]c5ccc(OC)cc5c4c4c(c3c2c1)C(=O)NC4=O	binding	–	–	1 µM	remaining binding	85%
C1=C/COCc2cc(ccc2OCCN2CCCC2)Nc2nccc(n2)-c2cccc(c2)COC/1	binding	–	–	0.1 µM	remaining binding	100%
